Experimental data from PMC12222688 (Scientific Reports, 2025).

Target: plasma kallikrein (pKal) (Homo sapiens, UniProt P03952)
Assay: cell-free fluorogenic substrate enzyme activity assay with recombinant pKal
Format: biochemical
Method in brief: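 Human recombinant plasma kallikrein was dissolved in deionized water and used with its protein-specific fluorogenic substrate under cell-free conditions. Test compound, at concentrations up to 3000 µg/mL, was incubated with substrate solution for 30 min at 37 °C. Fluorescence was read on a microplate reader. Autofluorescence was subtracted, and relative fluorescence units were normalized to blank samples.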

Sequence of plasma kallikrein (pKal) (P03952 20-390): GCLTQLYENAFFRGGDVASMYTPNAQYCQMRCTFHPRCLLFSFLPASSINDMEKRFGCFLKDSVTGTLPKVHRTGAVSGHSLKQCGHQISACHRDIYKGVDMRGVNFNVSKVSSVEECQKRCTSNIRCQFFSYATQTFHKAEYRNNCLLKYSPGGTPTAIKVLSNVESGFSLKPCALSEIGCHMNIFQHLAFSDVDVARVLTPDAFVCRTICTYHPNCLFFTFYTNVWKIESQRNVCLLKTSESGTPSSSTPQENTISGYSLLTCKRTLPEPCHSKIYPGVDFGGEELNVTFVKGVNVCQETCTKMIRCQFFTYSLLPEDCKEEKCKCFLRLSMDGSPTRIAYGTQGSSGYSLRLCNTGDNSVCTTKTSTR
Sequence of plasma kallikrein (pKal) (P03952 391-638): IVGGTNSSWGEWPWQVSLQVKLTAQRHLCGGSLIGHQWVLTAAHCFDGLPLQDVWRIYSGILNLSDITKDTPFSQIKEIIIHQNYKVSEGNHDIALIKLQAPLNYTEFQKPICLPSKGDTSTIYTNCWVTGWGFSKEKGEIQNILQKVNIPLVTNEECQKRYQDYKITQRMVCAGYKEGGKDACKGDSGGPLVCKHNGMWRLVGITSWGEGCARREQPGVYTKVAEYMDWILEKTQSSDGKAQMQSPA

`C[C@@H]1O[C@@H](O[C@@H]2[C@@H](O)[C@H](OCCc3ccc(O)c(O)c3)O[C@H](CO)[C@H]2OC(=O)/C=C/c2ccc(O)c(O)c2)[C@H](O)[C@H](O)[C@H]1O` [acteoside] was tested. Which IC50 did it give?
The IC50 was 313 µM.
